Tests used:
Assay type in all cases: functional
HOP-62 = test: Growth inhibition of human HOP62 cells assessed as cell growth at 10^-8 M after 48 hrs by sulforhodamine B assay; conditions: HOP-62, 48 h, read-out: Activity
Procedure, shortened: (§1)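 Five-dose screen at NCI. Cells in RPMI 1640 with 5% FBS and 2 mM L-glutamine, seeded at 5000–40,000 cells/well and grown 24 h at 37 °C, 5% CO2 before dosing, with time-zero plates TCA-fixed. Drug diluted from DMSO stock to 0.01, 0.1, 1, 10 and 100 µM final, 48 h. Cells fixed with cold TCA (10% final), stained with 0.4% SRB and read at 515 nm. Percent growth from Tz, control and test absorbances; GI50, TGI and LC50 from dose-response curves.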

A549 = test: Growth inhibition of human A549/ATCC cells assessed as cell growth at 10^-4 M after 48 hrs by sulforhodamine B assay; conditions: A549, 48 h, read-out: Activity
Procedure, shortened: (§2)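 Five-dose NCI-60 run (0.01, 0.1, 1, 10 and 100 µM, as 10-fold dilutions from a DMSO stock made at 400× the top final level). Cells were grown in RPMI 1640 with 5% FBS and 2 mM glutamine and plated for 24 h. They were then exposed for 48 h at 37 °C and 5% CO2. TCA fixation was followed by SRB staining with A515 read-out. Percent growth was taken relative to time-zero and control plates.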

SNB-75 [1] = test: Growth inhibition of human SNB75 cells assessed as cell growth at 10^-4 M after 48 hrs by sulforhodamine B assay; conditions: SNB-75, 48 h, read-out: Activity
NCI-H460 [2] = test: Growth inhibition of human NCI-H460 cells after 48 hrs by sulforhodamine B assay; conditions: NCI-H460, 48 h; for CC50: read-out: LC50 (the source's name)
Procedure, shortened: (§3)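 Adherent cells in RPMI 1640 with 5% FBS and 2 mM L-glutamine were plated at 5000–40,000 cells/well and grown 24 h. Five concentrations (0.01–100 µM, DMSO stock) were added for 48 h at 37 °C. Cells were fixed with cold TCA (10% final) and stained with SRB, read at 515 nm. GI50 came from log concentration–growth curves against time-zero and control plates.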

HL-60(TB) [3] = test: Growth inhibition of human HL-60(TB) cells assessed as cell growth at 10^-6 M after 48 hrs by sulforhodamine B assay; conditions: HL-60, 48 h, read-out: Activity
Procedure, shortened: (§4)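 HL-60(TB) suspension cells were treated 48 h at 37 °C within the five-dose series (0.01–100 µM), fixed with 16% final TCA and SRB-stained, read at 515 nm. Percentage growth at each concentration = (Ti−Tz)/(C−Tz)×100, or (Ti−Tz)/Tz×100 when Ti<Tz, with time-zero (Tz) and untreated control (C) plates.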

NCI-H322M = test: Growth inhibition of human NCI-H322M cells assessed as cell growth at 10^-7 M after 48 hrs by sulforhodamine B assay; conditions: read-out: Activity
A498 [4] = test: Growth inhibition of human A498 cells after 48 hrs by sulforhodamine B assay; conditions: A498, 48 h; for CC50: read-out: LC50 (the source's name); procedure, shortened: as §3
NCI-H460 [5] = test: Growth inhibition of human NCI-H460 cells assessed as cell growth at 10^-8 M after 48 hrs by sulforhodamine B assay; conditions: NCI-H460, 48 h, read-out: Activity
NCI-H226 = test: Growth inhibition of human NCI-H226 cells assessed as cell growth at 10^-4 M after 48 hrs by sulforhodamine B assay; conditions: NCI-H226, 48 h, read-out: Activity
COLO 205 [6] = test: Growth inhibition of human COLO205 cells assessed as cell growth at 10^-6 M after 48 hrs by sulforhodamine B assay; conditions: COLO 205, 48 h, read-out: Activity; procedure, shortened: as §2
UACC-257 [7] = test: Growth inhibition of human UACC257 cells assessed as cell growth at 10^-6 M after 48 hrs by sulforhodamine B assay; conditions: UACC-257, 48 h, read-out: Activity
COLO 205 [8] = test: Growth inhibition of human COLO205 cells after 48 hrs by sulforhodamine B assay; conditions: COLO 205, 48 h, read-out: LC50 (the source's name); procedure, shortened: as §3
COLO 205 [9] = test: Growth inhibition of human COLO205 cells assessed as cell growth at 10^-8 M after 48 hrs by sulforhodamine B assay; conditions: COLO 205, 48 h, read-out: Activity; procedure, shortened: as §2
HL-60(TB) [10] = test: Growth inhibition of human HL-60(TB) cells assessed as cell growth at 10^-5 M after 48 hrs by sulforhodamine B assay; conditions: HL-60, 48 h, read-out: Activity; procedure, shortened: as §4
UACC-257 [11] = test: Growth inhibition of human UACC257 cells after 48 hrs by sulforhodamine B assay; conditions: UACC-257, 48 h, read-out: LC50 (the source's name)
Procedure, shortened: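 NCI-60 screen. Cells grown in RPMI 1640 with 5% FBS and 2 mM L-glutamine, plated at 5000–40,000 cells/well and preincubated 24 h at 37 °C, 5% CO2. A time-zero plate is TCA-fixed at drug addition. DMSO stocks diluted in medium; five concentrations (0.01, 0.1, 1, 10, 100 µM). Exposure 48 h, then cold TCA fixation and 0.4% SRB staining, absorbance at 515 nm. GI50 is taken from the growth-percentage curve relative to time zero and control.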

T47D = test: Growth inhibition of human T47D cells after 48 hrs by sulforhodamine B assay; conditions: for CC50: read-out: LC50 (the source's name)
Procedure, shortened: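 Five-dose NCI 60 screen at 0.01, 0.1, 1, 10 and 100 µM, 48 h exposure after 24 h preincubation, in RPMI 1640 with 5% FBS and 2 mM glutamine. Fixed with TCA (10% final for adherent cells, 16% for suspension cells), stained with SRB, A515 read. Percent growth uses time-zero (Tz), control and treated plates. GI50, TGI and LC50 are read from the dose-response curves.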

SNB-19 = test: Growth inhibition of human SNB19 cells assessed as cell growth at 10^-6 M after 48 hrs by sulforhodamine B assay; conditions: SNB-19, 48 h, read-out: Activity
SN12C = test: Growth inhibition of human SN12C cells after 48 hrs by sulforhodamine B assay; conditions: for CC50: read-out: LC50 (the source's name); procedure, shortened: as §3
RXF 393 = test: Growth inhibition of human RXF393 cells assessed as cell growth at 10^-4 M after 48 hrs by sulforhodamine B assay; conditions: RXF 393, 48 h, read-out: Activity
SNB-75 [12] = test: Growth inhibition of human SNB75 cells assessed as cell growth at 10^-8 M after 48 hrs by sulforhodamine B assay; conditions: SNB-75, 48 h, read-out: Activity
A498 [13] = test: Growth inhibition of human A498 cells assessed as cell growth at 10^-8 M after 48 hrs by sulforhodamine B assay; conditions: A498, 48 h, read-out: Activity; procedure, shortened: as §2
IGROV-1 = test: Growth inhibition of human IGROV1 cells assessed as cell growth at 10^-5 M after 48 hrs by sulforhodamine B assay; conditions: IGROV-1, 48 h, read-out: Activity; procedure, shortened: as §1

| Structure (SMILES) | growth at 0.01 µM (HOP-62) [%] | growth at 100 µM (A549) [%] | growth at 100 µM (SNB-75 [1]) [%] | CC50 (NCI-H460 [2]) [µM] | growth at 1 µM (HL-60(TB) [3]) [%] | growth at 0.1 µM (NCI-H322M) [%] | CC50 (A498 [4]) [µM] | growth at 0.01 µM (NCI-H460 [5]) [%] | growth at 100 µM (NCI-H226) [%] | growth at 1 µM (COLO 205 [6]) [%] | growth at 1 µM (UACC-257 [7]) [%] | CC50 (COLO 205 [8]) [µM] | growth at 0.01 µM (COLO 205 [9]) [%] | growth at 10 µM (HL-60(TB) [10]) [%] | CC50 (UACC-257 [11]) [µM] | GI50 (T47D) [µM] | CC50 (T47D) [µM] | growth at 1 µM (SNB-19) [%] | TGI (SN12C) [µM] | CC50 (SN12C) [µM] | also measured |
| --- | --- | --- | --- | --- | --- | --- | --- | --- | --- | --- | --- | --- | --- | --- | --- | --- | --- | --- | --- | --- | --- |
| O=S(=O)(Nc1ccccn1)c1ccc2nc(-c3ccccc3)c(-c3ccccc3)nc2c1 | 96 | 51 | 20 | > 100 | 74 | 102 | > 100 | 104 | 70 | 94 | 81 | 100 | 98 | -30 | > 100 | 1.12 | > 100 | 87 | > 100 | > 100 | TGI (NCI-H460 [2]): > 100 µM; GI50 (A498 [4]): 1.67 µM; TGI (T47D): 5.14 µM; growth at 100 µM (RXF 393): 38%; growth at 0.01 µM (SNB-75 [12]): 85%; growth at 0.01 µM (A498 [13]): 88%; growth at 10 µM (IGROV-1): 30% |
| O=S(=O)(Nc1ccc(Cl)cc1)c1ccc2nc(-c3ccccc3)c(-c3ccccc3)nc2c1 | 96 | 73 | 46 | > 100 | 89 | 98 | > 100 | 101 | 73 | 103 | 84 | > 100 | 101 | -32 | > 100 | 1.62 | > 100 | 89 | > 100 | > 100 | growth at 100 µM (RXF 393): 51%; growth at 0.01 µM (SNB-75 [12]): 75%; growth at 0.01 µM (A498 [13]): 75%; growth at 10 µM (IGROV-1): 24% |

Source: ChEMBL document CHEMBL2407075, “Sulphonamido-quinoxalines: search for anticancer agent” (Eur J Med Chem, 2013)
